Compound activity as filed in PubChem BioAssay.
A selection: hits, their analogues and other compounds. The true share with any hit is near 3.5%.
RGS4 pot = potentiators or activators of RGS4. HEK293 M3R/inducible RGS4, carbachol calcium flux Fluo4; stronger effect = lower value. B-score at 10 µM. 0.92% of 310,000 active;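 active = B-score of the integrated calcium signal more than 4 SD below the library mean, with starting fluorescence not abnormally high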;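 note: negative B-score means reduced calcium response which marks RGS4 activation or potentiation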
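Assay system: Inducible-RGS4 HEK293 cells carrying M3 receptor | Schedule: Compound preincubation 20 min at room temperature before agonist | Signal: Kinetic calcium fluorescence imaging with Fluo4-AM dye, 2 µM | Read-out basis: B score from integrated fluorescence ratio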
MrgX1 antag = antagonists of human MrgX1 receptor | Q96LB2 | MRGX1-HEK293 calcium flux, Fluo-4, BAM8-22 antagonism; stronger effect = lower value | B-score at 10 µM | 1.3% of 310,000 active;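 active = calcium-response B-score plate-corrected more than 3 library SD below zero, starting fluorescence within 5 deviations, no agonist response on first addition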;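 note: peak minus trough fluorescence over baseline after final BAM8-22 challenge near maximal dose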
Target sequence (Q96LB2 whole entry, looked up): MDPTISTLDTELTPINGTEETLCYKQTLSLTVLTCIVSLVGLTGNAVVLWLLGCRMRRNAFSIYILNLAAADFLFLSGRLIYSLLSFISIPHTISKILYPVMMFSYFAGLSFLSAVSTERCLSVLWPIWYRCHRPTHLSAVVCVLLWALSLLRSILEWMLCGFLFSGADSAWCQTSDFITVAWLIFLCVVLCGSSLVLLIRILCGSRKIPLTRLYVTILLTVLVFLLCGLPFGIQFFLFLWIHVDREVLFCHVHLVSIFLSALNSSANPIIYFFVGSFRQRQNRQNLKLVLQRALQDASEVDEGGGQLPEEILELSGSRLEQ
MrgX1 agonist = agonists of human MrgX1 receptor; Q96LB2; MrgX1-HEK293 cells, Fluo-4 calcium fluorescence, agonist mode; stronger effect = higher value; B-score at 10 µM; 0.44% of 310,000 active; AID 588627;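 active = calcium response B-score plate-corrected fluorescence ratio at least 3 library SD, with starting fluorescence B-score inside 5 SD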
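Material: MrgX1-expressing HEK293 cells; input: 15,000 cells per well; doses: test compound given as first of three sequential additions; schedule: overnight plating before 1 h dye loading; technique: Fluo-4 NW calcium-flux fluorescence, kinetic read; evaluation: baseline-normalised fluorescence change ratio, B-scored; control set: plate-wise positive and negative controls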
MrgX1 PAM = human MrgX1 positive allosteric modulation, primary screen. Q96LB2. AID 588675. 0.63% of 310,000 active. B-score at 10 µM. MrgX1-HEK293, Fluo-4 calcium flux, FDSS; stronger effect = higher value;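 active = plate-corrected calcium response at least 3 library SD above typical, normal starting fluorescence, not activating the receptor alone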;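 note: compound read alongside a low EC10 to EC30 dose of BAM8-22 agonist; peak minus trough fluorescence over baseline measured at the second addition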
RGS4 block = human RGS4 inhibition. AID 463165. 0.45% of 310,000 active. B-score at 10 µM. P49798. HEK293 M3R/RGS4 inducible, Fluo-4 calcium flux; stronger effect = higher value; triggered by carbachol at its EC20;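 active = B-score, a plate-corrected calcium signal, over three deviations above library mean, with baseline fluorescence within five deviations of library mean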;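 note: RGS4 expression induced by doxycycline in cells with stable M3 receptor; B-score is computed from the integrated fluorescence ratio over baseline after carbachol; higher B-score means a larger calcium signal and so more RGS4 inhibition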
MrgX1 antag conf = reconfirmed antagonist of human MrgX1 receptor signaling | shares compounds with MrgX1 antag | remaining BAM8-22 calcium response % of control (stronger effect = lower value), % at 10 µM | AID 602420 | 19% of 2,300 active | MrgX1-HEK293, BAM8-22 calcium flux, Fluo-4; stronger effect = lower value;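 active = remaining agonist calcium response no higher than 100% minus 3 SD of agonist-only control wells, with starting fluorescence near control levels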;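 note: agonist BAM8-22 given at a near maximal EC90 to ECmax level; peak minus minimum fluorescence divided by baseline after agonist addition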
HEK293 Ca flux = MrgX1 antagonist counter-screen hit in parental HEK293 cells; Fluo-4 calcium fluorescence, FDSS; 2% of 4,000 active; shares compounds with MrgX1 antag; fluorescence ratio F(max-min)/F0 at 10 µM;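 active = duplicate-averaged calcium fluorescence ratio at least three times the standard deviation of buffer wells, a nonspecific response in parental cells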
HEK293 Ca counter = counter-screen for MrgX1 allosteric activators: effect in parental HEK293 cells | AID 624114 | shares compounds with MrgX1 antag | 0.4% of 4,000 active | parental HEK293 calcium flux, Fluo-4 fluorescence ratio; stronger effect = higher value | fluorescence ratio F(max-min)/F0 at 10 µM;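 active = calcium fluorescence ratio, averaged over duplicates, at least 3 SD of the buffer-well ratio, meaning a nonspecific response in receptor-free cells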;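 note: untransfected parental HEK293 lacking MrgX1 used as counterscreen for MrgX1 allosteric activators; fluorescence change taken during the second addition on a kinetic imager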
HEK293 Ca cntr2 = counter-screen for MrgX1 activators: effect in parental HEK293 cells | shares compounds with MrgX1 antag | Fluo-4 calcium fluorescence (FDSS); stronger effect = higher value | fluorescence ratio F(max-min)/F0 at 10 µM | 8.7% of 4,000 active | AID 624115;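 active = calcium fluorescence ratio at least three times the spread of buffer wells, meaning a non-specific response in parental cells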
Numbers without * were called inactive; i = inactive; . = no result shown.

SMILES	RGS4 pot	MrgX1 antag	MrgX1 agonist	MrgX1 PAM	RGS4 block	MrgX1 antag conf	HEK293 Ca flux	HEK293 Ca counter	HEK293 Ca cntr2
CNCC(O)c1cc(OCc2ccccc2)c(OCc2ccccc2)cc1F (stereo unspecified)	i	i	i	i	i	.	.	.	.
COc1ccc(C(=O)CN2CCOCC2)cc1F	i	-5.2*	i	i	i	i	i	i	i
CCCC1=C(C(=O)OCC)C2(C(=O)Nc3ccccc32)C(C#N)=C(N)O1 (stereo unspecified)	i	-4.6*	i	i	i	i	i	i	i
O=C(CN1CC(c2ccccc2)CC1=O)Nc1cccc(F)c1 (stereo unspecified)	i	i	i	i	i	.	.	.	.
O=C(CN1CCOCC1)c1ccc2cc[nH]c2c1	i	i	i	i	i	.	.	.	.
O=C1CC(=O)N(c2ccccc2)C(=O)N1c1ccccc1	i	i	i	i	i	.	.	.	.
